From ChEMBL document CHEMBL1123247, “Nucleoside conjugates. 7. Synthesis and antitumor activity of 1-beta-D-arabinofuranosylcytosine conjugates of ether lipids” (J Med Chem, 1986)

Assays:
HL-60 = assay: Compound was tested for the inhibition of human HL60 Leukemia; format: functional, cell-based
In short: (§1)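 Human leukemia and solid tumor cells in culture were exposed to compound for 48 h. Viability was scored by trypan blue dye exclusion. IC50 (50% inhibition) was estimated from response curves of three separate experiments.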

L1210 [1] = assay: Antitumor activity was determined against the ip implanted L1210 leukemia in mice by 45-day survivors in mice at 300 mg/kg (treatment of 1qd schedule) dosage; format: functional, Mus musculus; details: route intraperitoneal
In short: (§2)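 DBA/2J mice in groups of 6 (wt 23-28 g) were inoculated ip with 1×10^6 L1210 cells on day 0. Dosing was ip from 24 h, in 0.9% NaCl with 0.5% Tween-80 (conjugates sonicated), across a range of doses. Mice were observed daily until death or 45 days. Median T/C was computed from survivors per NCI protocols, and ILS = (T/C − 1)×100.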

L1210 [2] = assay: Antitumor activity was determined against the ip implanted L1210 leukemia in mice by percent increase in life span at 80 mg/kg (treatment of 1-5qd schedule) dosage; format: functional, Mus musculus; details: route intraperitoneal; in short: as §2
L1210 [3] = assay: Antitumor activity was determined against the ip implanted L1210 leukemia in mice by change in […] at 300 mg/kg (treatment of 1qd schedule) dosage; format: functional, Mus musculus; details: route intraperitoneal
In short: (§3)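 DBA/2J mice, 6 per group (wt 23-28 g), inoculated ip with 1×10^6 L1210 cells on day 0. Treatment was given ip in 0.9% NaCl with 0.5% Tween-80, starting 24 h later. Weight change was taken on day 8. Mice were observed daily until death or 45 days. Median survival T/C and %ILS = (T/C − 1) × 100 came from survivors per NCI protocols, and 45-day survivors were counted.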

P388 [4] = assay: Antitumor activity was determined against the ip implanted P388 leukemia in mice by change in […] at 300 mg/kg (1 qd treatment schedule) dosage; format: functional, Mus musculus; details: route intraperitoneal
In short: (§4)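 P388 leukemia, 1×10^6 cells implanted ip on day 0 into DBA/2J mice, groups of 6 (wt 23-33 g). Dosing ip started 24 h post-inoculation, vehicle 0.9% NaCl containing 0.5% Tween-80. Animals were observed daily until death or 45 days. Outputs were weight change, median survival T/C from survivors per NCI protocols, and %ILS = (T/C − 1) × 100.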

L1210 [5] = assay: Antitumor activity against the ip implanted L1210 leukemia in mice expressed as optimal dose (1-5qd treatment schedule) required to produce greatest increase in life span was determined; format: functional, Mus musculus
In short: (§5)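 DBA/2J mice, groups of 6 (23-28 g), were inoculated ip with 1 × 10^6 L1210 cells on day 0. Dosing was ip from 24 h, in 0.9% NaCl with 0.5% Tween-80 (sonicated solution or suspension). Mice were observed daily until death or day 45. Median survival T/C followed NCI protocols, and ILS = (T/C − 1) × 100. Active range means doses giving ILS ≥25%; optimal dose means greatest ILS.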

P388 [6] = assay: Antitumor activity was determined against the ip implanted P388 leukemia in mice by range in survival days at 300 mg/kg (1 qd treatment schedule) dosage; Range is 3-18; format: functional, Mus musculus; details: route intraperitoneal
P388 [7] = assay: Antitumor activity was determined against the ip implanted P388 leukemia in mice by range in survival days at 60 mg/kg (1-5qd treatment schedule) dosage; Range is 18-21; format: functional, Mus musculus; details: route intraperitoneal
L1210 [8] = assay: Antitumor activity was determined against the ip implanted L1210 leukemia in mice by range in survival days at 80 mg/kg (treatment of 1-5qd schedule) dosage; Range is 17-18; format: functional, Mus musculus; details: route intraperitoneal
In short: (§6)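 DBA/2J mice, 23-28 g, in groups of 6, were inoculated ip with 1×10^6 L1210 cells on day 0. Dosing was ip starting 24 h later on the stated daily schedules. Conjugates were given as sonicated solutions and reference prodrugs as suspensions in 0.9% NaCl with 0.5% Tween-80. Mice were observed daily until death or 45 days. Median survival T/C was calculated from survivors per NCI protocols.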

L1210 [9] = assay: Antitumor activity was determined against the ip implanted L1210 leukemia in mice by percent median survival rate (treated/control) at 80 mg/kg (treatment of 1-5qd schedule) dosage; 18.0/7.0; format: functional, Mus musculus; details: route intraperitoneal; in short: as §6
P388 [10] = assay: Antitumor activity against ip implanted P388 leukemia in mice expressed as active dose range (1-5qd treatment schedule) required to produce increase in life span by >25% was determined; Range is 60-80; format: functional, Mus musculus
In short: (§7)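 P388 leukemia: 1 × 10^6 cells were given ip on day 0 to DBA/2J mice, groups of 6 (23-33 g). Treatment was ip from 24 h after inoculation, vehicle 0.9% NaCl with 0.5% Tween-80. Mice were observed daily until death or 45 days. Median survival T/C was calculated from survivors per NCI protocols, and ILS = (T/C − 1) × 100. Active range means doses giving ILS ≥25%; optimal dose means greatest ILS.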

P388 [11] = assay: Antitumor activity was determined against the ip implanted P388 leukemia in mice by percent median survival rate (treated/control) at 60 mg/kg (1-5qd treatment schedule) dosage; 21.0/12.0; format: functional, Mus musculus; details: route intraperitoneal
NSCLC = assay: Compound was tested for the inhibition of non- small cell lung cancer; format: functional, cell-based; details: Homo sapiens; in short: as §1
P388 [12] = assay: Antitumor activity was determined against the ip implanted P388 leukemia in mice by change in […] at 60 mg/kg (1-5qd treatment schedule) dosage; format: functional, Mus musculus; details: route intraperitoneal; in short: as §4
P388 [13] = assay: Antitumor activity was determined against the ip implanted P388 leukemia in mice by percent increase in life span at 60 mg/kg (1-5qd treatment schedule) dosage; format: functional, Mus musculus; details: route intraperitoneal
In short: (§8)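 DBA/2J mice, 23-33 g, in groups of 6, were inoculated ip with 1×10^6 P388 cells on day 0. Dosing was ip from 24 h on the stated schedules, in 0.9% NaCl with 0.5% Tween-80 (sonicated solution or suspension). Survival was followed daily until death or 45 days. Median T/C was calculated from survivors per NCI protocols, with ILS = (T/C − 1) × 100.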

[14] = tested on: Small cell lung cancer cell line; assay: Compound was tested for the inhibition of small cell lung cancer; format: functional, cell-based; details: Homo sapiens; in short: as §1
Glioblastoma cell line = assay: Compound was tested for the inhibition of glioblastoma; format: functional, cell-based; details: Homo sapiens; in short: as §1
L1210 [15] = assay: Antitumor activity was determined against the ip implanted L1210 leukemia in mice by 45-day survivors in mice at 80 mg/kg (treatment of 1-5qd schedule) dosage; format: functional, Mus musculus; details: route intraperitoneal; in short: as §2
L1210 [16] = assay: Antitumor activity was determined against the ip implanted L1210 leukemia in mice by range in survival days at 300 mg/kg (treatment of 1qd schedule) dosage; Range is 9-10; format: functional, Mus musculus; details: route intraperitoneal; in short: as §6
L1210 [17] = assay: Antitumor activity against ip implanted L1210 leukemia in mice expressed as active dose range (1-5qd treatment schedule) required to produce increase in life span by >25% was determined; Range is 10-120
P388 [18] = assay: Antitumor activity was determined against the ip implanted P388 leukemia in mice by percent median survival rate (treated/control) at 300 mg/kg (1 qd treatment schedule) dosage; 12.5/11.0; format: functional, Mus musculus; details: route intraperitoneal
P388 [19] = assay: Antitumor activity was determined against the ip implanted P388 leukemia in mice by percent increase in life span at 300 mg/kg (1 qd treatment schedule) dosage; format: functional, Mus musculus; details: route intraperitoneal; in short: as §8
P388 [20] = assay: Antitumor activity was determined against the ip implanted P388 leukemia in mice by 45-day survivors in mice at 300 mg/kg (1 qd treatment schedule) dosage; format: functional, Mus musculus; details: route intraperitoneal; in short: as §8
CML/BC = assay: Compound was tested for the inhibition of CML/BC(chronic myeloid leukemia, blast crisis); format: functional, cell-based; details: Homo sapiens; in short: as §1
P388 [21] = assay: Antitumor activity was determined against the ip implanted P388 leukemia in mice by 45-day survivors in mice at 60 mg/kg (1-5qd treatment schedule) dosage; format: functional, Mus musculus; details: route intraperitoneal; in short: as §8
L1210 [22] = assay: Antitumor activity was determined against the ip implanted L1210 leukemia in mice by change in […] at 80 mg/kg (treatment of 1-5qd schedule) dosage; format: functional, Mus musculus; details: route intraperitoneal; in short: as §3
AMML = assay: Compound was tested for the inhibition of AMML (acute myelomonocytic leukemia); format: functional, cell-based; details: Homo sapiens; in short: as §1
L1210 [23] = assay: Antitumor activity was determined against the ip implanted L1210 leukemia in mice by percent increase in life span at 300 mg/kg (treatment of 1qd schedule) dosage; format: functional, Mus musculus; details: route intraperitoneal; in short: as §2
L1210 [24] = assay: Antitumor activity was determined against the ip implanted L1210 leukemia in mice by percent median survival rate (treated/control) at 300 mg/kg (treatment of 1qd schedule) dosage; 9.5/8.0; format: functional, Mus musculus; details: route intraperitoneal; in short: as §6
L1210 [25] = assay: Antitumor activity against the ip implanted L1210 leukemia in mice expressed as optimal dose (1 qd treatment schedule) required to produce greatest increase in life span was determined; format: functional, Mus musculus; in short: as §5
P388 [26] = assay: Antitumor activity against the ip implanted P388 leukemia in mice expressed as optimal dose (1-5qd treatment schedule) required to produce greatest increase in life span was determined; format: functional, Mus musculus; set-up: unit: mg/kg; in short: as §7
P388 [27] = assay: Antitumor activity against the ip implanted P388 leukemia in mice expressed as optimal dose (1 qd treatment schedule) required to produce greatest increase in life span was determined; format: functional, Mus musculus; in short: as §7
L1210 [28] = assay: Antitumor activity was determined against the ip implanted L1210 leukemia in mice by percent median survival rate (treated/control) at 5 mg/kg (treatment of 1-5qd schedule) dosage; 9.0/8.0; format: functional, Mus musculus; details: route intraperitoneal; in short: as §6
L1210 [29] = assay: Antitumor activity was determined against the ip implanted L1210 leukemia in mice by percent increase in life span at 5 mg/kg (treatment of 1-5qd schedule) dosage; format: functional, Mus musculus; details: route intraperitoneal; in short: as §2
L1210 [30] = assay: Antitumor activity was determined against the ip implanted L1210 leukemia in mice by 45-day survivors in mice at 5 mg/kg (treatment of 1-5qd schedule) dosage; format: functional, Mus musculus; details: route intraperitoneal; in short: as §2
L1210 [31] = assay: Antitumor activity was determined against the ip implanted L1210 leukemia in mice by range in survival days at 5 mg/kg (treatment of 1-5qd schedule) dosage; Range is 8-9; format: functional, Mus musculus; details: route intraperitoneal; in short: as §6

CCCCCCCCCCCCCCCCCCOCC(COP(=O)(O)OP(=O)(O)OC[C@H]1O[C@@H](n2ccc(N)nc2=O)[C@@H](O)[C@@H]1O)OC (mixture of isomers)
IC50 (HL-60): 13 µM | Survivors (L1210 [1]): 0 | ILS (L1210 [2]): 157 | Weight change (L1210 [3]): 2.58 g mouse-1 | Weight change (P388 [4]): 0.38 g mouse-1 | Optimal dose (L1210 [5]): 80 mg | Range (P388 [6]): 3 | Range (P388 [7]): 18 | Range (L1210 [8]): 17 | T/C (L1210 [9]): 18% | Active dose range (P388 [10]): 60 mg/kg/day | T/C (P388 [11]): 21% | IC50 (NSCLC): 38 µM | Weight change (P388 [12]): 0.04 g mouse-1 | ILS (P388 [13]): 75 | IC50 [14]: > 100 µM | IC50 (Glioblastoma cell line): 47 µM | Survivors (L1210 [15]): 0 | Range (L1210 [16]): 9 | Active dose range (L1210 [17]): 10 mg/kg/day | T/C (P388 [18]): 12.5% | ILS (P388 [19]): 14 | Survivors (P388 [20]): 0 | IC50 (CML/BC): 1.2 µM | Survivors (P388 [21]): 0 | Weight change (L1210 [22]): -1.53 g mouse-1 | IC50 (AMML): 2.3 µM | ILS (L1210 [23]): 12 | median survival time (L1210 [24]): 9.5 days | Optimal dose (L1210 [25]): 300 mg/kg/day | Optimal dose (P388 [26]): 60 mg | Optimal dose (P388 [27]): 300 mg

CCCCCCCCCCCCCCCCCCOC[C@H](COP(=O)([O-])OCC[N+](C)(C)C)OC [(R)-EDELFOSINE]
T/C (L1210 [28]): 9% | IC50 (HL-60): 2.5 µM | ILS (L1210 [29]): 13 | Optimal dose (L1210 [5]): 5 mg/kg/day | IC50 (NSCLC): 21 µM | IC50 [14]: 24 µM | IC50 (Glioblastoma cell line): 20 µM | IC50 (CML/BC): 1.5 µM | IC50 (AMML): 3.3 µM | Survivors (L1210 [30]): 0 | Range (L1210 [31]): 8
